These compounds were tested on Echinochloa crus-galli (assay: Herbicidal activity against Echinochloa crus-galli (barnyard grass)). Conditions: not given.
Format: functional, organism-based
Method in brief: (§1)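 Compounds formulated as 10 g/L emulsified concentrates (DMSO solvent, Tween-80 emulsifier), diluted in water and applied to pot-grown plants in a greenhouse (23 ± 1 °C, 60 ± 5% RH, 8 h/day photoperiod). Distilled water and 2,4-D serve as references. Shoot height, root length and fresh weight are measured per cup. Percent inhibition is taken relative to water; mean of three repeats.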

Row | SMILES | EC50
1 | O=C(N/N=C\c1ccccc1)c1cc2c([nH]c3ccccc32)c(-c2ccccc2)n1 | 4.83 µM
2 | O=C(N/N=C\c1ccc(C(F)(F)F)cc1)c1cc2c([nH]c3ccccc32)c(-c2ccccc2)n1 | 14.2 µM

What follows are compounds tested on Brassica rapa subsp. oleifera (assay: Herbicidal activity against Brassica rapa subsp. oleifera). Conditions: not given.
Format: functional, organism-based
Method in brief: as §1

Row | SMILES | EC50
3 | O=C(N/N=C\c1ccccc1)c1cc2c([nH]c3ccccc32)c(-c2ccccc2)n1 | 4.83 µM
4 | O=C(N/N=C\c1ccc(C(F)(F)F)cc1)c1cc2c([nH]c3ccccc32)c(-c2ccccc2)n1 | 14.2 µM

What follows are compounds tested on Echinochloa crus-galli (assay: Herbicidal activity against Echinochloa crus-galli (barnyard grass) assessed as growth inhibition at 10 ug/ml). Conditions: read-out: GI.
Format: functional
Method in brief: as §1

Row | SMILES | inhibition of growth at 10 µg/mL
5 | O=C(N/N=C\c1ccc([N+](=O)[O-])cc1)c1cc2c(cn1)[nH]c1ccccc12 | 24.6%
6 | O=C(N/N=C\c1ccccc1O)c1cc2c(cn1)[nH]c1ccccc12 | 18.1%
7 | COc1cc(/C=N\NC(=O)c2cc3c(cn2)[nH]c2ccccc23)ccc1O | 13.3%
8 | O=C(N/N=C\c1ccco1)c1cc2c(cn1)[nH]c1ccccc12 | 0%
9 | Cc1n[nH]c(Cl)c1/C=N\NC(=O)c1cc2c(cn1)[nH]c1ccccc12 | 6.34%
10 | O=C(N/N=C\Nc1ccc(C(F)(F)F)cc1)c1cc2c(cn1)[nH]c1ccccc12 | 0%
11 | O=C(NN=C(c1ccccc1)c1ccccc1)c1cc2c(cn1)[nH]c1ccccc12 | 0%
12 | Cc1nc(C(=O)N/N=C\c2ccccc2)cc2c1[nH]c1ccccc12 | 21.9%
13 | O=C(N/N=C\c1ccccc1)c1cc2c([nH]c3ccccc32)c(-c2ccccc2)n1 | 30.4%
14 | O=C(N/N=C\c1ccccc1)c1cc2c([nH]c3ccccc32)c(-c2ccc(C(F)(F)F)cc2)n1 | 19.4%
15 | O=C(N/N=C\c1ccccc1)c1cc2c([nH]c3ccccc32)c(-c2ccc(Cl)cc2)n1 | 16.7%
16 | O=C(N/N=C\c1ccc(C(F)(F)F)cc1)c1cc2c([nH]c3ccccc32)c(-c2ccc(C(F)(F)F)cc2)n1 | 9.76%
17 | O=C(N/N=C\c1ccc(C(F)(F)F)cc1)c1cc2c([nH]c3ccccc32)c(-c2ccccc2)n1 | 27.9%
18 | O=C(N/N=C\c1ccc(C(F)(F)F)cc1)c1cc2c([nH]c3ccccc32)c(-c2ccc(Cl)cc2)n1 | 24.1%
19 | O=C(N/N=C\c1ccccc1)C1Cc2c([nH]c3ccccc23)CN1 (stereo not drawn) | 0%
20 | COc1ccc(/C=N\NC(=O)C2Cc3c([nH]c4ccccc34)CN2)cc1 (stereo not drawn) | 0%
21 | COc1cc(/C=N\NC(=O)C2Cc3c([nH]c4ccccc34)CN2)cc(OC)c1OC (stereo not drawn) | 2.51%
22 | O=C(N/N=C\Nc1ccc(C(F)(F)F)cc1)C1Cc2c([nH]c3ccccc23)CN1 (stereo not drawn) | 0%
23 | O=C(N/N=C\c1ccccc1)c1cc2c(cn1)[nH]c1ccccc12 | 11.8%
24 | COc1ccc(/C=N\NC(=O)c2cc3c(cn2)[nH]c2ccccc23)cc1 | 17.5%
25 | COc1cc(/C=N\NC(=O)c2cc3c(cn2)[nH]c2ccccc23)cc(OC)c1OC | 15.1%
26 | COc1cc(OC)c(/C=N\NC(=O)c2cc3c(cn2)[nH]c2ccccc23)c(OC)c1 | 0%
27 | O=C(N/N=C\c1ccc(Cl)cc1)c1cc2c(cn1)[nH]c1ccccc12 | 0%
28 | O=C(O)COc1ccc(Cl)cc1Cl [2,4-DICHLOROPHENOXYACETIC ACID] | 100%
29 | COc1ccc2c(c1)[nH]c1c(C)nccc12 [HARMINE] | 10.8%

Each compound was assayed on Echinochloa crus-galli (assay: Herbicidal activity against Echinochloa crus-galli (barnyard grass) assessed as growth inhibition at 100 ug/ml). Conditions: read-out: GI.
Format: functional
Method in brief: as §1

Row | SMILES | inhibition of growth at 100 µg/mL
30 | O=C(N/N=C\c1ccc([N+](=O)[O-])cc1)c1cc2c(cn1)[nH]c1ccccc12 | 43.2%
31 | O=C(N/N=C\c1ccccc1O)c1cc2c(cn1)[nH]c1ccccc12 | 47.6%
32 | COc1cc(/C=N\NC(=O)c2cc3c(cn2)[nH]c2ccccc23)ccc1O | 33%
33 | O=C(N/N=C\c1ccco1)c1cc2c(cn1)[nH]c1ccccc12 | 0%
34 | Cc1n[nH]c(Cl)c1/C=N\NC(=O)c1cc2c(cn1)[nH]c1ccccc12 | 28.1%
35 | O=C(N/N=C\Nc1ccc(C(F)(F)F)cc1)c1cc2c(cn1)[nH]c1ccccc12 | 0%
36 | O=C(NN=C(c1ccccc1)c1ccccc1)c1cc2c(cn1)[nH]c1ccccc12 | 0%
37 | Cc1nc(C(=O)N/N=C\c2ccccc2)cc2c1[nH]c1ccccc12 | 51.5%
38 | O=C(N/N=C\c1ccccc1)c1cc2c([nH]c3ccccc32)c(-c2ccccc2)n1 | 73.9%
39 | O=C(N/N=C\c1ccccc1)c1cc2c([nH]c3ccccc32)c(-c2ccc(C(F)(F)F)cc2)n1 | 31.2%
40 | O=C(N/N=C\c1ccccc1)c1cc2c([nH]c3ccccc32)c(-c2ccc(Cl)cc2)n1 | 43.7%
41 | O=C(N/N=C\c1ccc(C(F)(F)F)cc1)c1cc2c([nH]c3ccccc32)c(-c2ccc(C(F)(F)F)cc2)n1 | 35.7%
42 | O=C(N/N=C\c1ccc(C(F)(F)F)cc1)c1cc2c([nH]c3ccccc32)c(-c2ccccc2)n1 | 60.3%
43 | O=C(N/N=C\c1ccc(C(F)(F)F)cc1)c1cc2c([nH]c3ccccc32)c(-c2ccc(Cl)cc2)n1 | 57.9%
44 | O=C(N/N=C\c1ccccc1)C1Cc2c([nH]c3ccccc23)CN1 (stereo not drawn) | 15%
45 | COc1ccc(/C=N\NC(=O)C2Cc3c([nH]c4ccccc34)CN2)cc1 (stereo not drawn) | 8.62%
46 | COc1cc(/C=N\NC(=O)C2Cc3c([nH]c4ccccc34)CN2)cc(OC)c1OC (stereo not drawn) | 23.8%
47 | O=C(N/N=C\Nc1ccc(C(F)(F)F)cc1)C1Cc2c([nH]c3ccccc23)CN1 (stereo not drawn) | 0%
48 | O=C(N/N=C\c1ccccc1)c1cc2c(cn1)[nH]c1ccccc12 | 35.9%
49 | COc1ccc(/C=N\NC(=O)c2cc3c(cn2)[nH]c2ccccc23)cc1 | 29.6%
50 | COc1cc(/C=N\NC(=O)c2cc3c(cn2)[nH]c2ccccc23)cc(OC)c1OC | 37.1%
51 | COc1cc(OC)c(/C=N\NC(=O)c2cc3c(cn2)[nH]c2ccccc23)c(OC)c1 | 12.6%
52 | O=C(N/N=C\c1ccc(Cl)cc1)c1cc2c(cn1)[nH]c1ccccc12 | 0%
53 | O=C(O)COc1ccc(Cl)cc1Cl [2,4-DICHLOROPHENOXYACETIC ACID] | 100%
54 | COc1ccc2c(c1)[nH]c1c(C)nccc12 [HARMINE] | 32.5%

These compounds were tested on Brassica rapa subsp. oleifera (assay: Herbicidal activity against Brassica rapa subsp. oleifera assessed as growth inhibition at 10 ug/ml). Conditions: read-out: GI.
Format: functional
Method in brief: as §1

Row | SMILES | inhibition of growth at 10 µg/mL
55 | O=C(N/N=C\c1ccc([N+](=O)[O-])cc1)c1cc2c(cn1)[nH]c1ccccc12 | 30.9%
56 | O=C(N/N=C\c1ccccc1O)c1cc2c(cn1)[nH]c1ccccc12 | 19.4%
57 | COc1cc(/C=N\NC(=O)c2cc3c(cn2)[nH]c2ccccc23)ccc1O | 27.4%
58 | O=C(N/N=C\c1ccco1)c1cc2c(cn1)[nH]c1ccccc12 | 2.59%
59 | Cc1n[nH]c(Cl)c1/C=N\NC(=O)c1cc2c(cn1)[nH]c1ccccc12 | 32.2%
60 | O=C(N/N=C\Nc1ccc(C(F)(F)F)cc1)c1cc2c(cn1)[nH]c1ccccc12 | 7.52%
61 | O=C(NN=C(c1ccccc1)c1ccccc1)c1cc2c(cn1)[nH]c1ccccc12 | 0%
62 | Cc1nc(C(=O)N/N=C\c2ccccc2)cc2c1[nH]c1ccccc12 | 37.2%
63 | O=C(N/N=C\c1ccccc1)c1cc2c([nH]c3ccccc32)c(-c2ccccc2)n1 | 62.1%
64 | O=C(N/N=C\c1ccccc1)c1cc2c([nH]c3ccccc32)c(-c2ccc(C(F)(F)F)cc2)n1 | 27.1%
65 | O=C(N/N=C\c1ccccc1)c1cc2c([nH]c3ccccc32)c(-c2ccc(Cl)cc2)n1 | 67%
66 | O=C(N/N=C\c1ccc(C(F)(F)F)cc1)c1cc2c([nH]c3ccccc32)c(-c2ccc(C(F)(F)F)cc2)n1 | 35.4%
67 | O=C(N/N=C\c1ccc(C(F)(F)F)cc1)c1cc2c([nH]c3ccccc32)c(-c2ccccc2)n1 | 57.9%
68 | O=C(N/N=C\c1ccc(C(F)(F)F)cc1)c1cc2c([nH]c3ccccc32)c(-c2ccc(Cl)cc2)n1 | 66.9%
69 | O=C(N/N=C\c1ccccc1)C1Cc2c([nH]c3ccccc23)CN1 (stereo not drawn) | 3.75%
70 | COc1ccc(/C=N\NC(=O)C2Cc3c([nH]c4ccccc34)CN2)cc1 (stereo not drawn) | 8.69%
71 | COc1cc(/C=N\NC(=O)C2Cc3c([nH]c4ccccc34)CN2)cc(OC)c1OC (stereo not drawn) | 5.28%
72 | O=C(N/N=C\Nc1ccc(C(F)(F)F)cc1)C1Cc2c([nH]c3ccccc23)CN1 (stereo not drawn) | 0%
73 | O=C(N/N=C\c1ccccc1)c1cc2c(cn1)[nH]c1ccccc12 | 18.1%
74 | COc1ccc(/C=N\NC(=O)c2cc3c(cn2)[nH]c2ccccc23)cc1 | 24.7%
75 | COc1cc(/C=N\NC(=O)c2cc3c(cn2)[nH]c2ccccc23)cc(OC)c1OC | 16.3%
76 | COc1cc(OC)c(/C=N\NC(=O)c2cc3c(cn2)[nH]c2ccccc23)c(OC)c1 | 13.8%
77 | O=C(N/N=C\c1ccc(Cl)cc1)c1cc2c(cn1)[nH]c1ccccc12 | 18%
78 | COc1ccc2c(c1)[nH]c1c(C)nccc12 [HARMINE] | 20.2%

What follows are compounds tested on Brassica rapa subsp. oleifera (assay: Herbicidal activity against Brassica rapa subsp. oleifera assessed as growth inhibition at 100 ug/ml). Conditions: read-out: GI.
Format: functional
Method in brief: as §1

Row | SMILES | inhibition of growth at 100 µg/mL
79 | O=C(N/N=C\c1ccc([N+](=O)[O-])cc1)c1cc2c(cn1)[nH]c1ccccc12 | 85.4%
80 | O=C(N/N=C\c1ccccc1O)c1cc2c(cn1)[nH]c1ccccc12 | 50.1%
81 | COc1cc(/C=N\NC(=O)c2cc3c(cn2)[nH]c2ccccc23)ccc1O | 63.2%
82 | O=C(N/N=C\c1ccco1)c1cc2c(cn1)[nH]c1ccccc12 | 17.9%
83 | Cc1n[nH]c(Cl)c1/C=N\NC(=O)c1cc2c(cn1)[nH]c1ccccc12 | 90.8%
84 | O=C(N/N=C\Nc1ccc(C(F)(F)F)cc1)c1cc2c(cn1)[nH]c1ccccc12 | 23.7%
85 | O=C(NN=C(c1ccccc1)c1ccccc1)c1cc2c(cn1)[nH]c1ccccc12 | 10.5%
86 | Cc1nc(C(=O)N/N=C\c2ccccc2)cc2c1[nH]c1ccccc12 | 87%
87 | O=C(N/N=C\c1ccccc1)c1cc2c([nH]c3ccccc32)c(-c2ccccc2)n1 | 100%
88 | O=C(N/N=C\c1ccccc1)c1cc2c([nH]c3ccccc32)c(-c2ccc(C(F)(F)F)cc2)n1 | 82.3%
89 | O=C(N/N=C\c1ccccc1)c1cc2c([nH]c3ccccc32)c(-c2ccc(Cl)cc2)n1 | 91.7%
90 | O=C(N/N=C\c1ccc(C(F)(F)F)cc1)c1cc2c([nH]c3ccccc32)c(-c2ccc(C(F)(F)F)cc2)n1 | 76.5%
91 | O=C(N/N=C\c1ccc(C(F)(F)F)cc1)c1cc2c([nH]c3ccccc32)c(-c2ccccc2)n1 | 100%
92 | O=C(N/N=C\c1ccc(C(F)(F)F)cc1)c1cc2c([nH]c3ccccc32)c(-c2ccc(Cl)cc2)n1 | 93.7%
93 | O=C(N/N=C\c1ccccc1)C1Cc2c([nH]c3ccccc23)CN1 (stereo not drawn) | 25.3%
94 | COc1ccc(/C=N\NC(=O)C2Cc3c([nH]c4ccccc34)CN2)cc1 (stereo not drawn) | 37.1%
95 | COc1cc(/C=N\NC(=O)C2Cc3c([nH]c4ccccc34)CN2)cc(OC)c1OC (stereo not drawn) | 33.5%
96 | O=C(N/N=C\Nc1ccc(C(F)(F)F)cc1)C1Cc2c([nH]c3ccccc23)CN1 (stereo not drawn) | 16.4%
97 | O=C(N/N=C\c1ccccc1)c1cc2c(cn1)[nH]c1ccccc12 | 55.6%
98 | COc1ccc(/C=N\NC(=O)c2cc3c(cn2)[nH]c2ccccc23)cc1 | 71.6%
99 | COc1cc(/C=N\NC(=O)c2cc3c(cn2)[nH]c2ccccc23)cc(OC)c1OC | 58.4%
100 | COc1cc(OC)c(/C=N\NC(=O)c2cc3c(cn2)[nH]c2ccccc23)c(OC)c1 | 42.7%
101 | O=C(N/N=C\c1ccc(Cl)cc1)c1cc2c(cn1)[nH]c1ccccc12 | 47.3%
102 | O=C(O)COc1ccc(Cl)cc1Cl [2,4-DICHLOROPHENOXYACETIC ACID] | 100%
103 | COc1ccc2c(c1)[nH]c1c(C)nccc12 [HARMINE] | 53.7%
